These results are taken from ChEMBL document CHEMBL4229344 (Eur J Med Chem, 2018).

Series [1] concerns the target Homeodomain-interacting protein kinase 2 (Homo sapiens) (UniProt Q9H2X6). The series is described as follows: Binding affinity to wild-type human partial length HIPK2 (M153 to S564 residues) expressed in mammalian expression system assessed as residual binding level at 1 uM by Kinomescan method relative to control.
Series [2] deals with Ankyrin repeat and protein kinase domain-containing protein 1 (Homo sapiens) (UniProt Q8NFD2). Kind of series: Binding affinity to wild-type human partial length ANKK1 (M1 to A305 residues) expressed in mammalian expression system assessed as residual binding level at 1 uM by Kinomescan method relative to control. The gist of the method:
(§1)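 Single-concentration KINOMEscan (DiscoverX) binding screen at 1 μM against a panel of 468 purified kinases and mutants. The read-out is binding relative to control.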

The target in series [3] is Serine/threonine-protein kinase MRCK alpha (Homo sapiens) (UniProt Q5VT25). The series is described as follows: Binding affinity to wild-type human partial length MRCKA (L57 to V418 residues) expressed in bacterial expression system assessed as residual binding level at 1 uM by Kinomescan method relative to control. In a few lines:
(§2)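 Kinome-wide competition binding screen against a panel of 468 purified kinases/mutants, with the test compound at a single concentration of 1 μM. Read-out is the relative binding activity of each kinase in the presence of compound.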

Series [4] concerns the target LIM domain kinase 1 (Homo sapiens) (UniProt P53667). Kind of series: Binding affinity to wild-type human full length LIMK1 (M1 to D647 residues) expressed in bacterial expression system assessed as residual binding level at 1 uM by Kinomescan method relative to control. The gist of the method: (§3)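 Single-concentration (1 μM) competition-binding screen run by KINOMEscan against a panel of 468 purified kinases and mutants. The read-out is the relative binding activity of the test compound to each kinase.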

The target of series [5] is Serine/threonine-protein kinase WNK3 (Homo sapiens) (UniProt Q9BYP7). The series is described as follows: Binding affinity to wild-type human partial length WNK3 (M1 to D434 residues) expressed in mammalian expression system assessed as residual binding level at 1 uM by Kinomescan method relative to control.
The nature of series [6]: Oral bioavailability in Sprague-Dawley rat at 10 mg/kg. The class given is ADME, organism-based. The note with it: in vivo. In a few lines: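 Male Sprague-Dawley rats, 6–8 weeks old and fasted overnight, dosed IV at 1 mg/kg or PO at 10 mg/kg. Formulation was 5% DMSO/40% PEG400/55% saline (1 mg/mL). Jugular blood collected on heparin from 1 min to 8 h (IV) or 5 min to 24 h (PO). Plasma separated by centrifugation at 2–8 °C and stored at −80 °C.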

Series [7] can be described thus: MRT (0 to t) in Sprague-Dawley rat at 1 mg/kg, iv. To be noted: in vivo. Format: ADME, organism-based.
In series [8] the target is Platelet-derived growth factor receptor beta (Homo sapiens, UniProt P09619). The series is described as follows: Inhibition of PDGFRbeta (unknown origin) using poly(4:1 Glu,Tyr) peptide as substrate preincubated for 1 hr followed by addition of ATP and measured after 30 mins by ADP-Glo bioluminescence assay. (In general: In ADP-Glo the light output rises with the ADP produced.)

Series [9] has as its target Platelet-derived growth factor receptor alpha (Homo sapiens, UniProt P16234). The series is described as follows: Inhibition of PDGFRalpha (unknown origin) using poly(4:1 Glu,Tyr) peptide as substrate preincubated for 1 hr followed by addition of ATP and measured after 30 mins by ADP-Glo bioluminescence assay.
Series [10] concerns the target Tyrosine-protein kinase SYK (Homo sapiens) (UniProt P43405). Kind of series: Binding affinity to wild-type human partial length SYK (D354 to N635 residues) expressed in bacterial expression system assessed as residual binding level at 1 uM by Kinomescan method relative to control.
Series [11] deals with Serine/threonine-protein kinase 38 (Homo sapiens) (UniProt Q15208). The series is described as follows: Binding affinity to wild-type human partial length NDR1 (N33 to E449 residues) expressed in mammalian expression system assessed as residual binding level at 1 uM by Kinomescan method relative to control.
Series [12] deals with ALK tyrosine kinase receptor (Homo sapiens) (UniProt Q9UM73). Kind of series: Binding affinity to wild-type human partial length ALK (I1088 to E1409 residues) expressed in mammalian expression system assessed as residual binding level at 1 uM by Kinomescan method relative to control. The gist of the method:
as §1

Series [13] deals with BDNF/NT-3 growth factors receptor (Homo sapiens) (UniProt Q16620). The series is described as follows: Binding affinity to wild-type human partial length TRKB (Q547 to G838 residues) expressed in mammalian expression system assessed as residual binding level at 1 uM by Kinomescan method relative to control.
For series [14], the target named is Cyclin-dependent kinase-like 5 (Homo sapiens) (UniProt O76039). The series is described as follows: Binding affinity to wild-type human partial length CDKL5 (M1 to S337 residues) expressed in mammalian expression system assessed as residual binding level at 1 uM by Kinomescan method relative to control.
Series [15] concerns the target Mitogen-activated protein kinase kinase kinase 7 (Homo sapiens) (UniProt O43318). Kind of series: Binding affinity to wild-type human partial length TAK1 (M1 to Q303 residues) expressed in mammalian expression system assessed as residual binding level at 1 uM by Kinomescan method relative to control. In a few lines: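 KINOMEscan competition binding against a panel of 468 purified kinases/mutants, compound tested at 1 μM; readout is relative binding activity versus control.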

The subject of series [16] is NCI-H1703. The series is described as follows: Antiproliferative activity against human NCI-H1703 cells after 72 hrs in presence of PDGF-AA by CellTiter-Glo or CCK-8 assay. Format: functional. To be noted: NCI-H1703, 72 h. The gist of the method:
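Cells in RPMI 1640 with 10% FBS at 37 °C, 5% CO2, seeded at 1–3 × 10^4 cells/mL with serial compound dilutions for 72 h. Viability read by CellTiter-Glo luminescence or CCK-8 absorbance (450/655 nm), normalized to DMSO control.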
On the technique in general: In ATP-based viability assays light output follows the ATP content of the culture.

In series [17] the test system is Tyrosine-protein kinase ABL1 (Homo sapiens), P00519 [M351T]. Kind of series: Binding affinity to human phosphorylated ABL1 M351T mutant (S229 to K512 residues) expressed in mammalian expression system assessed as residual binding level at 1 uM by Kinomescan method relative to control. In a few lines: as §3
Series [18] addresses Casein kinase I isoform epsilon (Homo sapiens) (UniProt P49674). The series is described as follows: Binding affinity to wild-type human full length CSNK1E (M1 to K416 residues) expressed in bacterial expression system assessed as residual binding level at 1 uM by Kinomescan method relative to control. In a few lines:
as §3

The target of series [19] is Ephrin type-A receptor 8 (Homo sapiens) (UniProt P29322). Kind of series: Binding affinity to wild-type human partial length EPHA8 (Q608 to C920 residues) expressed in bacterial expression system assessed as residual binding level at 1 uM by Kinomescan method relative to control. The gist of the method:
as §2

For series [20], the target named is Ephrin type-B receptor 6 (Homo sapiens) (UniProt O15197). The series is described as follows: Binding affinity to wild-type human partial length EPHB6 (Q634 to P948 residues) expressed in mammalian expression system assessed as residual binding level at 1 uM by Kinomescan method relative to control.
The subject of series [21] is Serine/threonine-protein kinase B-raf (Homo sapiens), P15056 [V600E]. The series is described as follows: Binding affinity to human partial length BRAF V600E mutant (S429 to E741 residues) expressed in mammalian expression system assessed as residual binding level at 1 uM by Kinomescan method relative to control. In a few lines: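 Kinome-wide single-concentration binding screen (KINOMEscan) at 1 μM against a panel of 468 purified kinases and mutants. Read-out is relative binding of each kinase compared with control. Selectivity across the panel was summarised as an S(10) score.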

Platelet-derived growth factor receptor beta, sequence (P09619 whole entry): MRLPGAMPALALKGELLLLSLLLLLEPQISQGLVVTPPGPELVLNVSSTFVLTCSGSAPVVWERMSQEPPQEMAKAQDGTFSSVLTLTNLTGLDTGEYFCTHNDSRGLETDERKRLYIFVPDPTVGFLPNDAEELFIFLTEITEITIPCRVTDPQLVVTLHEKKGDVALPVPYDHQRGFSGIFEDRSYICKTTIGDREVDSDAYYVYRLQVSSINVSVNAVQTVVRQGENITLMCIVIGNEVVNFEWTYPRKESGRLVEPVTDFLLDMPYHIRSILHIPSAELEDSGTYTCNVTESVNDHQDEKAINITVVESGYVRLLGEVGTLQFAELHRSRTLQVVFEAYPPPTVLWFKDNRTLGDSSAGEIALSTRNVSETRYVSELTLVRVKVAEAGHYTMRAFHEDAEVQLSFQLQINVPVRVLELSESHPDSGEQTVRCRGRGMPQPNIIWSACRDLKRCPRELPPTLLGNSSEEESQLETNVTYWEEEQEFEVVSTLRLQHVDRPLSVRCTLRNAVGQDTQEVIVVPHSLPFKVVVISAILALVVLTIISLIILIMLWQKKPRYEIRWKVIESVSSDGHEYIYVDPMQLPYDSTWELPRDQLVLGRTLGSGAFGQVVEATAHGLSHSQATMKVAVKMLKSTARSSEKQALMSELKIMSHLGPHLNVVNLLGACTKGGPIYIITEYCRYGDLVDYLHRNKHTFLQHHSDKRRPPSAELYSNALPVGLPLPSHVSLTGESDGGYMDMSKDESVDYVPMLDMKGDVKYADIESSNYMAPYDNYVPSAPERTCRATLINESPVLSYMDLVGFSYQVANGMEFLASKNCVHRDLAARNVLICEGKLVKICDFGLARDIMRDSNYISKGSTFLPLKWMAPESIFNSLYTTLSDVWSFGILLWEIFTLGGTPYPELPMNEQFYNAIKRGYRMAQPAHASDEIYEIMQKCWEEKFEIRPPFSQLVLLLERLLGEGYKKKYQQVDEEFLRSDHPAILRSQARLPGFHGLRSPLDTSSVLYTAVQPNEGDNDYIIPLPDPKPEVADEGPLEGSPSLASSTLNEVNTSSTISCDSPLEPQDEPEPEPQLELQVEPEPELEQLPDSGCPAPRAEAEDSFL
Serine/threonine-protein kinase B-raf (Homo sapiens), P15056 [V600E], sequence (P15056 whole entry V600E, the tested form may be a part): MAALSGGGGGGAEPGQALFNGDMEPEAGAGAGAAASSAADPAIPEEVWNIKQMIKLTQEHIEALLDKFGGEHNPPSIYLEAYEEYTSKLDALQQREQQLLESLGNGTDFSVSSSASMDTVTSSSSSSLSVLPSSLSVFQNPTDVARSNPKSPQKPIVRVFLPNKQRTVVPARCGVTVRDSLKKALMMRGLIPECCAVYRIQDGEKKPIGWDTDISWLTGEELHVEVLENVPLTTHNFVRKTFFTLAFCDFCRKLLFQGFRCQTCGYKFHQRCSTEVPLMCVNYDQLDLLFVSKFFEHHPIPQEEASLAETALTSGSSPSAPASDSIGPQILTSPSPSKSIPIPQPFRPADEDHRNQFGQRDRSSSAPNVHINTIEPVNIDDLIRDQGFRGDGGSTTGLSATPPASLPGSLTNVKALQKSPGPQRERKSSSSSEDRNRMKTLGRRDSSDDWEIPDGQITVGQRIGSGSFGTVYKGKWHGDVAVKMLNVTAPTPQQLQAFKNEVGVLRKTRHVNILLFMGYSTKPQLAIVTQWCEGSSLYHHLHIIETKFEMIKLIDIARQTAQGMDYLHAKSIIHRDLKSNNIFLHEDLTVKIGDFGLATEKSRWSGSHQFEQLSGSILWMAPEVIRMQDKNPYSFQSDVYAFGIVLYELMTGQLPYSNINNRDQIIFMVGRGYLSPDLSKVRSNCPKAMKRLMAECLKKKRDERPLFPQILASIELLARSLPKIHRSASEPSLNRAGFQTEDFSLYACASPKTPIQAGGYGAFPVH
Platelet-derived growth factor receptor alpha, sequence (P16234 whole entry, the tested form may be a part): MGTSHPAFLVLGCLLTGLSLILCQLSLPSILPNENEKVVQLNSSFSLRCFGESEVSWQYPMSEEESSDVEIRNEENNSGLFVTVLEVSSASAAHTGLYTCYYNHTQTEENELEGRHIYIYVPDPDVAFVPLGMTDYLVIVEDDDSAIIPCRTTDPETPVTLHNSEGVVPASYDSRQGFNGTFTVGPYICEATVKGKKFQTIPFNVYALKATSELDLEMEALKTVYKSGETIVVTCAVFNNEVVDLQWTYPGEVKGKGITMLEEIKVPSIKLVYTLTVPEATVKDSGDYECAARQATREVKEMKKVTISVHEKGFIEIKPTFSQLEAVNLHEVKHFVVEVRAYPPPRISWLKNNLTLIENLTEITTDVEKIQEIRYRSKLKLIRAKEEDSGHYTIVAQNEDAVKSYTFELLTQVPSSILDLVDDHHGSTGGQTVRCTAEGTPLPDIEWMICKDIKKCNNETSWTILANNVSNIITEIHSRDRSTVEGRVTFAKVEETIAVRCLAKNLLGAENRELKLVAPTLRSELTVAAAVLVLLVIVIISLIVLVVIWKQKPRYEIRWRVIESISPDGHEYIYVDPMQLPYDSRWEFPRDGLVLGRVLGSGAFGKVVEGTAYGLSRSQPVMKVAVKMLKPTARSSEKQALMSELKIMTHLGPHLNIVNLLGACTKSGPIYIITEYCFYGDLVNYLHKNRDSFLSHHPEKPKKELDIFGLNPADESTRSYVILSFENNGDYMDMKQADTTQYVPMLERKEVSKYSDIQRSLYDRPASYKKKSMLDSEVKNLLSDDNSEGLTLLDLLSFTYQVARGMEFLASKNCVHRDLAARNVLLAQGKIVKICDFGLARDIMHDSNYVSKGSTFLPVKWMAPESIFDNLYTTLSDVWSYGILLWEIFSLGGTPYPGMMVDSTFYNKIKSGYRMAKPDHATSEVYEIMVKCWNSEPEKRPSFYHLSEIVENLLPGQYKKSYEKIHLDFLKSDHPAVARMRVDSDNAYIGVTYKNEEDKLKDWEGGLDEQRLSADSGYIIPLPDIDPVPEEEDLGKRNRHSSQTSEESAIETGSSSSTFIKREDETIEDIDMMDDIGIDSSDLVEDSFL
Casein kinase I isoform epsilon (Homo sapiens), sequence (P49674 whole entry, looked up, the tested form may be a part, canonical isoform): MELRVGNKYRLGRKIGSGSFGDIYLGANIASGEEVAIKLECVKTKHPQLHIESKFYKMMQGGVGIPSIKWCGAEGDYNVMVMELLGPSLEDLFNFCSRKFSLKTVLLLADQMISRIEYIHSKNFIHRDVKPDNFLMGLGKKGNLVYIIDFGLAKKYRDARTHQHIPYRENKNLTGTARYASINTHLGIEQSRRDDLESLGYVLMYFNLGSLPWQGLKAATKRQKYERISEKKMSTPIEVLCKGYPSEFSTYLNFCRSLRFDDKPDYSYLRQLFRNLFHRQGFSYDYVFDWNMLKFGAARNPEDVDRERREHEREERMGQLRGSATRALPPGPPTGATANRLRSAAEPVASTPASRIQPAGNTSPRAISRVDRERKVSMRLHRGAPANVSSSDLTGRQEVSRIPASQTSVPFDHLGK
Ephrin type-B receptor 6 (Homo sapiens), sequence (O15197 whole entry, the tested form may be a part): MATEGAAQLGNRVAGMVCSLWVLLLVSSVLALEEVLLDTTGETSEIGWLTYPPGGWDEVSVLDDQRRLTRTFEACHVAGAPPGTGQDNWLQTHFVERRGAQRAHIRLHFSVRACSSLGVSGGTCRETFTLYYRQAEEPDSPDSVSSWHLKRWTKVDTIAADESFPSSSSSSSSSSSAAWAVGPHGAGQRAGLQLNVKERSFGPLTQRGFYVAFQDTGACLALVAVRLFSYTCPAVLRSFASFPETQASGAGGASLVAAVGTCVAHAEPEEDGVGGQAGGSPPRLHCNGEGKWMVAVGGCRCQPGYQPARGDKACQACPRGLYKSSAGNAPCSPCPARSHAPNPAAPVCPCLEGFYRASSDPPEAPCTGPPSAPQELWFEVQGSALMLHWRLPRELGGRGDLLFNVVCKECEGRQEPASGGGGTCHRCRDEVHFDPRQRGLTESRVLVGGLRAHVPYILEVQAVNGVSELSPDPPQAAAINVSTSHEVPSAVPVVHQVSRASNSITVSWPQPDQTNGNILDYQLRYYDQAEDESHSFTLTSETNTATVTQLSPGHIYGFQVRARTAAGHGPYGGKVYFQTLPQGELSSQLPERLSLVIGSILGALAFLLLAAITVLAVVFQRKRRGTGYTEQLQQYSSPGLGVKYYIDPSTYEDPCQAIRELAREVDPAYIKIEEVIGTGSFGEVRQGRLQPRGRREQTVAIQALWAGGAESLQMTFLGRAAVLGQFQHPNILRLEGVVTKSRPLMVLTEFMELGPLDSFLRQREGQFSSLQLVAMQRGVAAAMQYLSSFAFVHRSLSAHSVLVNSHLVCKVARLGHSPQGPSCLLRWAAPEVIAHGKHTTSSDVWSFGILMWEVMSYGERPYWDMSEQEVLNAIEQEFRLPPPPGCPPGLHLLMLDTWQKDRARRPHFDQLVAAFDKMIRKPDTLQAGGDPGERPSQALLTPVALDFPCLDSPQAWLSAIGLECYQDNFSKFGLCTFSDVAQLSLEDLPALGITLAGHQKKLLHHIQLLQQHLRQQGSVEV
Serine/threonine-protein kinase 38 (Homo sapiens), sequence (Q15208 2-465 limits assumed): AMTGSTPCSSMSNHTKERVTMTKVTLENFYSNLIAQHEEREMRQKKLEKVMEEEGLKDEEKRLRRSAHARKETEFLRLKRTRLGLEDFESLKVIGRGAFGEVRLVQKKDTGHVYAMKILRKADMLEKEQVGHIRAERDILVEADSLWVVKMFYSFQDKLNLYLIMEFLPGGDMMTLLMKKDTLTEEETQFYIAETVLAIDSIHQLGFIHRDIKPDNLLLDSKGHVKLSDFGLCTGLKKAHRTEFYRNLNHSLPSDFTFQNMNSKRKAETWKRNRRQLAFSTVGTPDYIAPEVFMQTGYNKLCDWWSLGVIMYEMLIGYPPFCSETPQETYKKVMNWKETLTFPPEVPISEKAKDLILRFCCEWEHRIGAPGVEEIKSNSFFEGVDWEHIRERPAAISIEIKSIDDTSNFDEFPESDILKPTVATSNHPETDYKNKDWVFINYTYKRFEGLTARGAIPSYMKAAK

With `Cc1ccc(NC(=O)c2ccc(CN(CCN(C)C)C(=O)c3cccnc3)cc2)cc1Nc1nccc(-c2cccnc2)n1`, the Activity in [1] came out at 100%; in [2], 100%; in [3], 80%; in [4] it was 100%; in series [5], 100%; in series [10], 96%. Moreover, the Activity turned out to be 71% in series [11]; 100% in [12]; 100% in series [13]; 100% in series [14]; 92% in series [15]; 77% in series [17]. Further, the Activity in series [18] turned out to be 97%; in series [19] it was 89%; in series [20] it was 100%; in series [21], 49%. The same compound yielded a bioavailability in [6] of 1.96%. The MRT last in series [7] is 53.5 min. Also, the IC50 in [8] came to 6110 nM; in series [9], 132 nM. In addition, in [16], the GI50 turned out to be 2990 nM.

The bioavailability is the share of a dose that reaches the circulation, judged against a reference dose that is usually intravenous. High values mean much systemic uptake, low ones little systemic uptake. Broadly, the MRT last is a mean duration of stay, worked out from the concentration-time curve. As usually defined, the IC50 is the midpoint of a concentration-inhibition curve. Read a low IC50 as greater potency. As usually defined, the GI50 is the concentration giving 50% growth inhibition.
